Tests used:
LOX IMVI = experiment: Growth inhibition of human LOXIMVI cells assessed as cell growth at 1 M after 48 hrs by sulforhodamine B assay; format: functional; parameters: scale not given: the % may be the effect or the level left
Summary of the method: (§1)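 NCI 60-cell screen at a single high dose. Cells are grown in RPMI 1640 with 5% FBS and 2 mM L-glutamine, then plated at 5000–40,000 cells/well and held 24 h at 37 °C in 5% CO2 at 100% humidity. Drug is then added and plates are incubated another 48 h, with SRB staining as read-out. Results are given as growth percent (100 = no inhibition, 0 = no net growth, negative = lethality).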

HOP-62 = experiment: Growth inhibition of human HOP62 cells assessed as cell growth at 1 M after 48 hrs by sulforhodamine B assay; format: functional; parameters: scale not given: the % may be the effect or the level left; summary of the method: as §1
NCI-H226 = experiment: Growth inhibition of human NCI-H226 cells assessed as cell growth at 1 M after 48 hrs by sulforhodamine B assay; format: functional; parameters: scale not given: the % may be the effect or the level left; summary of the method: as §1
[1] = tested on: Syncephalastrum racemosum; experiment: Antimicrobial activity against Syncephalastrum racemosum at 1 to 5 ug/ml by agar well diffusion method; format: functional
Summary of the method: (§2)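 Agar well diffusion against bacteria and fungi. Inhibition zone is scored beyond the control: ++ 0.6–1.0 cm, + 0.1–0.5 cm, 0 no inhibition.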

MDA-MB-435 = experiment: Growth inhibition of human MDA-MB-435 cells assessed as cell growth at 1 M after 48 hrs by sulforhodamine B assay; format: functional; parameters: scale not given: the % may be the effect or the level left; summary of the method: as §1
OVCAR-8 = experiment: Growth inhibition of human OVCAR8 cells assessed as cell growth at 1 M after 48 hrs by sulforhodamine B assay; format: functional; parameters: scale not given: the % may be the effect or the level left; summary of the method: as §1
Malme-3M = experiment: Growth inhibition of human MALME-3M cells assessed as cell growth at 1 M after 48 hrs by sulforhodamine B assay; format: functional; parameters: scale not given: the % may be the effect or the level left; summary of the method: as §1
SK-MEL-28 = experiment: Growth inhibition of human SK-MEL-28 cells assessed as cell growth at 1 M after 48 hrs by sulforhodamine B assay; format: functional; parameters: scale not given: the % may be the effect or the level left
Summary of the method: (§3)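 NCI 60-cell panel screen, single dose (1.0 M as printed). Cells grown in RPMI 1640 with 5% fetal bovine serum and 2 mM L-glutamine, seeded at 5000–40,000 cells/well, preincubated 24 h at 37 °C in 5% CO2 at 100% humidity, then exposed to compound for 48 h. Sulforhodamine B staining read-out. Result given as growth percent: 100 = no inhibition, 0 = no net growth, negative = lethality.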

COLO 205 = experiment: Growth inhibition of human COLO205 cells assessed as cell growth at 1 M after 48 hrs by sulforhodamine B assay; format: functional; parameters: scale not given: the % may be the effect or the level left; summary of the method: as §1
OVCAR-3 = experiment: Growth inhibition of human OVCAR3 cells assessed as cell growth at 1 M after 48 hrs by sulforhodamine B assay; format: functional; parameters: scale not given: the % may be the effect or the level left; summary of the method: as §1
OVCAR-4 = experiment: Growth inhibition of human OVCAR4 cells assessed as cell growth at 1 M after 48 hrs by sulforhodamine B assay; format: functional; parameters: scale not given: the % may be the effect or the level left; summary of the method: as §1
SK-OV-3 = experiment: Growth inhibition of human SKOV3 cells assessed as cell growth at 1 M after 48 hrs by sulforhodamine B assay; format: functional; parameters: scale not given: the % may be the effect or the level left; summary of the method: as §3
UO-31 = experiment: Growth inhibition of human UO31 cells assessed as cell growth at 1 M after 48 hrs by sulforhodamine B assay; format: functional; parameters: scale not given: the % may be the effect or the level left; summary of the method: as §3
Rattus norvegicus = species on record: Rattus norvegicus; experiment: Acute toxicity in albino rat; format: organism-based; conditions: in vivo
Summary of the method: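 Male albino rats received injections of increasing doses. LD50 and LD90, the doses killing 50% and 90% of the animals, were calculated by the Austen and Brocklehurst method.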

SR = experiment: Growth inhibition of human SR cells assessed as cell growth at 1 M after 48 hrs by sulforhodamine B assay; format: functional; parameters: scale not given: the % may be the effect or the level left; summary of the method: as §3
Candida albicans = experiment: Antimicrobial activity against Candida albicans at 1 to 5 ug/ml by agar well diffusion method; format: functional; summary of the method: as §2
HOP-92 = experiment: Growth inhibition of human HOP92 cells assessed as cell growth at 1 M after 48 hrs by sulforhodamine B assay; format: functional; parameters: scale not given: the % may be the effect or the level left; summary of the method: as §1
SF-295 = experiment: Growth inhibition of human SF295 cells assessed as cell growth at 1 M after 48 hrs by sulforhodamine B assay; format: functional; parameters: scale not given: the % may be the effect or the level left; summary of the method: as §3
UACC-257 = experiment: Growth inhibition of human UACC257 cells assessed as cell growth at 1 M after 48 hrs by sulforhodamine B assay; format: functional; parameters: scale not given: the % may be the effect or the level left; summary of the method: as §3
TK-10 = experiment: Growth inhibition of human TK10 cells assessed as cell growth at 1 M after 48 hrs by sulforhodamine B assay; format: functional; parameters: scale not given: the % may be the effect or the level left; summary of the method: as §3
SK-MEL-5 = experiment: Growth inhibition of human SK-MEL-5 cells assessed as cell growth at 1 M after 48 hrs by sulforhodamine B assay; format: functional; parameters: scale not given: the % may be the effect or the level left; summary of the method: as §3
HL-60(TB) = experiment: Growth inhibition of human HL-60(TB) cells assessed as cell growth at 1 M after 48 hrs by sulforhodamine B assay; format: functional; parameters: scale not given: the % may be the effect or the level left
Summary of the method: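 NCI 60-cell panel, single-dose screen. Cells grown in RPMI 1640 with 5% fetal bovine serum and 2 mM L-glutamine, seeded at 5000–40,000 cells/well and preincubated 24 h at 37 °C in 5% CO2 before drug. Exposure 48 h, then sulforhodamine B staining. Read-out is growth percent: 100 = no inhibition, 0 = no net growth, negative = lethality.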

CAKI-1 = experiment: Growth inhibition of human Caki1 cells assessed as cell growth at 1 M after 48 hrs by sulforhodamine B assay; format: functional; parameters: scale not given: the % may be the effect or the level left; summary of the method: as §1
Bacillus subtilis = experiment: Antimicrobial activity against Bacillus subtilis at 1 to 5 ug/ml by agar well diffusion method; format: functional; summary of the method: as §2
NCI-H522 = experiment: Growth inhibition of human NCI-H522 cells assessed as cell growth at 1 M after 48 hrs by sulforhodamine B assay; format: functional; parameters: scale not given: the % may be the effect or the level left; summary of the method: as §1
NCI-H460 = experiment: Growth inhibition of human NCI-H460 cells assessed as cell growth at 1 M after 48 hrs by sulforhodamine B assay; format: functional; parameters: scale not given: the % may be the effect or the level left; summary of the method: as §1
[2] = Growth inhibition of human Hs 578T cells assessed as cell growth at 1 M after 48 hrs by sulforhodamine B assay; format: functional; parameters: scale not given: the % may be the effect or the level left; summary of the method: as §1
UACC-62 = experiment: Growth inhibition of human UACC62 cells assessed as cell growth at 1 M after 48 hrs by sulforhodamine B assay; format: functional; parameters: scale not given: the % may be the effect or the level left; summary of the method: as §3
T47D = experiment: Growth inhibition of human T47D cells assessed as cell growth at 1 M after 48 hrs by sulforhodamine B assay; format: functional; parameters: scale not given: the % may be the effect or the level left; summary of the method: as §3
MDA-MB-468 = experiment: Growth inhibition of human MDA-MB-468 cells assessed as cell growth at 1 M after 48 hrs by sulforhodamine B assay; format: functional; parameters: scale not given: the % may be the effect or the level left; summary of the method: as §1
MDA-MB-231 = experiment: Growth inhibition of human MDA-MB-231 cells assessed as cell growth at 1 M after 48 hrs by sulforhodamine B assay; format: functional; parameters: scale not given: the % may be the effect or the level left; summary of the method: as §1
Escherichia coli = experiment: Antimicrobial activity against Escherichia coli at 1 to 5 ug/ml by agar well diffusion method; format: functional; summary of the method: as §2
Staphylococcus aureus = experiment: Antimicrobial activity against Staphylococcus aureus at 1 to 5 ug/ml by agar well diffusion method; format: functional; summary of the method: as §2
CCRF-CEM = experiment: Growth inhibition of human CCRF-CEM cells assessed as cell growth at 1 M after 48 hrs by sulforhodamine B assay; format: functional; parameters: scale not given: the % may be the effect or the level left; summary of the method: as §1

Structure (SMILES): CC(=O)c1ccc(N/N=C(\C(=O)c2ccc(Cl)cc2)c2nc(C)cc(=O)[nH]2)cc1
- Activity (LOX IMVI): 90.57%
- Activity (HOP-62): 116.72%
- Activity (NCI-H226): 111%
- diameter of the inhibition zone (DIZ) [1]: 0 cm
- Activity (MDA-MB-435): 95.8%
- Activity (OVCAR-8): 92.95%
- Activity (Malme-3M): 110.47%
- Activity (SK-MEL-28): 106.93%
- Activity (COLO 205): 121.73%
- Activity (OVCAR-3): 104.16%
- Activity (OVCAR-4): 99.2%
- Activity (SK-OV-3): 95.27%
- Activity (UO-31): 75.87%
- LD50 (Rattus norvegicus): 1.87034 mg/kg
- LD90 (Rattus norvegicus): 2.25087 mg/kg
- Activity (SR): 62.16%
- diameter of the inhibition zone (DIZ) (Candida albicans): 0 cm
- Activity (HOP-92): 97.73%
- Activity (SF-295): 95.38%
- Activity (UACC-257): 99.94%
- Activity (TK-10): 120.15%
- Activity (SK-MEL-5): 88.4%
- Activity (HL-60(TB)): 115.14%
- Activity (CAKI-1): 95%
- diameter of the inhibition zone (DIZ) (Bacillus subtilis): 0 cm
- Activity (NCI-H522): 84.76%
- Activity (NCI-H460): 103.13%
- Activity [2]: 90.12%
- Activity (UACC-62): 80.29%
- Activity (T47D): 75.56%
- Activity (MDA-MB-468): 94.65%
- Activity (MDA-MB-231): 85.96%
- diameter of the inhibition zone (DIZ) (Escherichia coli): 0 cm
- diameter of the inhibition zone (DIZ) (Staphylococcus aureus): 0 cm

Structure (SMILES): Cc1ccc(N/N=C(\C(=O)c2ccc(Cl)cc2)c2nc(C)cc(=O)[nH]2)cc1
- Activity (LOX IMVI): 92.62%
- Activity (CCRF-CEM): -15.08%
- Activity (HOP-62): 94.24%
- Activity (NCI-H226): 107.41%
- diameter of the inhibition zone (DIZ) [1]: 0 cm
- Activity (MDA-MB-435): 123.17%
- Activity (OVCAR-8): 100.7%
- Activity (Malme-3M): 126.09%
- Activity (SK-MEL-28): 117.97%
- Activity (COLO 205): 116.23%
- Activity (OVCAR-3): 95.76%
- Activity (OVCAR-4): 116.35%
- Activity (SK-OV-3): 115.86%
- LD50 (Rattus norvegicus): 2.663 mg/kg
- LD90 (Rattus norvegicus): 4.35687 mg/kg
- Activity (SR): 84.35%
- diameter of the inhibition zone (DIZ) (Candida albicans): 0 cm
- Activity (HOP-92): 90.99%
- Activity (SF-295): 90.05%
- Activity (UACC-257): 104.52%
- Activity (TK-10): 136.08%
- Activity (SK-MEL-5): 82.48%
- Activity (HL-60(TB)): 108.59%
- Activity (CAKI-1): 112.71%
- diameter of the inhibition zone (DIZ) (Bacillus subtilis): 0 cm
- Activity (NCI-H460): 105.3%
- Activity [2]: 99.88%
- Activity (UACC-62): 90.8%
- Activity (T47D): 88.32%
- Activity (MDA-MB-231): 95.9%
- diameter of the inhibition zone (DIZ) (Escherichia coli): 0.6 cm
- diameter of the inhibition zone (DIZ) (Staphylococcus aureus): 0 cm

Structure (SMILES): Cc1cc(=O)[nH]c(/C(=N/Nc2ccccc2)C(=O)c2ccc(Cl)cc2)n1
- Activity (LOX IMVI): 98.95%
- Activity (CCRF-CEM): 66.03%
- Activity (HOP-62): 104.07%
- Activity (NCI-H226): 108.67%
- diameter of the inhibition zone (DIZ) [1]: 0 cm
- Activity (MDA-MB-435): 107.78%
- Activity (OVCAR-8): 92.85%
- Activity (Malme-3M): 113.86%
- Activity (SK-MEL-28): 110.14%
- Activity (COLO 205): 105.71%
- Activity (OVCAR-3): 97.53%
- Activity (OVCAR-4): 110.81%
- Activity (SK-OV-3): 98.31%
- Activity (UO-31): 116.06%
- LD50 (Rattus norvegicus): 2.11122 mg/kg
- LD90 (Rattus norvegicus): 3.24592 mg/kg
- diameter of the inhibition zone (DIZ) (Candida albicans): 0 cm
- Activity (HOP-92): 88.71%
- Activity (SF-295): 75.72%
- Activity (TK-10): 65.49%
- Activity (SK-MEL-5): 92.44%
- Activity (HL-60(TB)): 50.74%
- Activity (CAKI-1): 103.86%
- diameter of the inhibition zone (DIZ) (Bacillus subtilis): 0 cm
- Activity (NCI-H460): 108.76%
- Activity [2]: 83.59%
- Activity (UACC-62): 91.99%
- Activity (T47D): 77.02%
- Activity (MDA-MB-231): 101.67%
- diameter of the inhibition zone (DIZ) (Escherichia coli): 0.6 cm
- diameter of the inhibition zone (DIZ) (Staphylococcus aureus): 0 cm
